Reference: publication PMC6198128 (Redox Biology, 2018)

Experiments:
[1] = tested on: HCT116 (human colon carcinoma); test: Alamar blue cytotoxicity assay, HCT116; type: cell-based
[2] = tested on: HL-60 cells; test: Internucleosomal DNA fragmentation and cell cycle distribution; type: cell-based, human
Procedure, shortened: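 After 24 or 48 h treatment, HL-60 cells were permeabilized and stained with propidium iodide, and DNA content was measured by flow cytometry. 10^4 events were recorded per sample with debris excluded. Sub-G0/G1 was taken as internucleosomal DNA fragmentation, alongside G0/G1, S and G2/M fractions. Doxorubicin and oxaliplatin were positive controls; ANOVA with Student–Newman–Keuls test.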

[3] = tested on: calf thymus DNA (ctDNA); test: DNA intercalation assay; type: binding; settings: cell-free, 15 µg/mL ctDNA, 1.5 µM ethidium bromide; complex 5, 10 and 20 µM; doxorubicin 10 µM
Procedure, shortened: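 Ethidium bromide displacement from calf thymus DNA in saline: 15 µg/mL ctDNA, 1.5 µM ethidium bromide, test compound at 5, 10 and 20 µM. Vehicle (0.1% DMSO) was the negative control and doxorubicin (10 µM) the positive control. Fluorescence was read at excitation 320 nm and emission 600 nm. Lower fluorescence was taken as intercalation.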

[4] = tested on: HL-60 cells; type: cell-based, human; settings: HL-60, 24 and 48 h, p < 0.05; DOX 2 µM, OXA 2.5 µM
[5] = tested on: B16-F10 (mouse melanoma); test: Alamar blue cytotoxicity assay, B16-F10; type: cell-based
[6] = tested on: HepG2 (human hepatocellular carcinoma); test: Alamar blue cytotoxicity assay, HepG2; type: cell-based
[7] = tested on: HSC-3 (human oral squamous cell carcinoma); test: Alamar blue cytotoxicity assay, HSC-3; type: cell-based
[8] = tested on: HL-60 cells; test: Morphological analysis; type: cell-based, human; settings: 24 and 48 h, DOX 2 µM, OXA 2.5 µM
Procedure, shortened: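 HL-60 cells were treated for 24 and 48 h, then stained with May-Grunwald-Giemsa and examined by light microscopy. In parallel, forward and side light scatter were quantified by flow cytometry, recording 10^4 events per sample with debris excluded. Vehicle was the negative control, with doxorubicin and oxaliplatin as positive controls.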

[9] = tested on: ROS in HL-60 cells; test: Intracellular reactive oxygen species levels; type: cell-based, human; settings: HL-60, DCFH-DA, 1 h
Procedure, shortened: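 Intracellular ROS in HL-60 cells was measured with 2′,7′-dichlorofluorescin diacetate after 1 and 3 h exposure to test compound. Fluorescence was read by flow cytometry, recording 10^4 events per sample with cellular debris omitted. Vehicle served as negative control; results are mean ± S.E.M., compared by ANOVA and Student–Newman–Keuls test.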

[10] = tested on: HL-60 cells; test: Mitochondrial transmembrane potential; type: cell-based, human; settings: HL-60, rhodamine 123, 24 h, p < 0.05; DOX 2 µM, OXA 2.5 µM
Procedure, shortened: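 HL-60 cells were grown in RPMI-1640 with 10% FBS, 2 mM L-glutamine and 50 µg/mL gentamycin at 37 °C, 5% CO2. After treatment, cells were loaded with rhodamine 123 (5 µg/mL) for 15 min at 37 °C in the dark and washed in saline.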

[11] = tested on: MCF-7 (human breast carcinoma); test: Alamar blue cytotoxicity assay, MCF-7; type: cell-based
[12] = tested on: K-562 (human chronic myelogenous leukemia); test: Alamar blue cytotoxicity assay, K-562; type: cell-based
[13] = tested on: PBMC (human peripheral blood mononuclear cells); test: Alamar blue cytotoxicity assay, PBMC; type: cell-based; settings: read-out: IC50 in µM; PBMC non-cancer cells, alamar blue, 72 h
[14] = tested on: HL-60 (human promyelocytic leukemia); test: Alamar blue cytotoxicity assay, HL-60; type: cell-based
[15] = Time-dependent 31P{1H} NMR stability in DMSO solution; type: physicochemical
[16] = tested on: SCC-9 (human oral squamous cell carcinoma); test: Alamar blue cytotoxicity assay, SCC-9; type: cell-based
[17] = HL-60, 1 µM, 24 h of incubation
[18] = HL-60, 1 µM, 48 h of incubation
[19] = HL-60, 2 µM, 24 h of incubation
[20] = HL-60, 2 µM, 48 h of incubation
[21] = HL-60, 4 µM, 24 h of incubation
[22] = HL-60, 4 µM, 48 h of incubation

cis-[PtCl(PIP-OH)(PPh3)2]PF6 [CPP]
more potent than PIP-OH ([1]; HCT116, ratio of IC50): 2.4 fold
more potent than piplartine ([1]; HCT116, ratio of IC50): 1.1 fold
IC50 ([1]; read-out: IC50 in µM, HCT116, alamar blue, 72 h): 4.8 µM
DNA content (%) G0/G1 [2, 17]: 32.0 ± 5.4 %
DNA content (%) G2/M [2, 17]: 13.2 ± 2.9%
DNA content (%) S [2, 17]: 10.5 ± 1.8%
DNA content (%) Sub-G0/G1 [2, 17]: 25.0 ± 1.6 %
DNA content (%) G0/G1 [2, 18]: 49.7 ± 2.2%
DNA content (%) G2/M [2, 18]: 14.5 ± 0.9%
DNA content (%) S [2, 18]: 12.3 ± 1.6%
DNA content (%) Sub-G0/G1 [2, 18]: 19.8 ± 1.4 %
DNA content (%) G0/G1 [2, 19]: 34.3 ± 2.9 %
DNA content (%) G2/M [2, 19]: 15.0 ± 2.5%
DNA content (%) S [2, 19]: 10.3 ± 1.1%
DNA content (%) Sub-G0/G1 [2, 19]: 29.2 ± 0.9 %
DNA content (%) G0/G1 [2, 20]: 48.5 ± 3.1%
DNA content (%) G2/M [2, 20]: 14.1 ± 1.5%
DNA content (%) S [2, 20]: 14.3 ± 0.8%
DNA content (%) Sub-G0/G1 [2, 20]: 25.8 ± 3.8 %
DNA content (%) G0/G1 [2, 21]: 26.7 ± 4.6 %
DNA content (%) G2/M [2, 21]: 15.3 ± 2.6%
DNA content (%) S [2, 21]: 10.1 ± 1.4%
DNA content (%) Sub-G0/G1 [2, 21]: 26.2 ± 4.1 %
DNA content (%) G0/G1 [2, 22]: 41.9 ± 8.6%
DNA content (%) G2/M [2, 22]: 12.8 ± 2.8%
DNA content (%) S [2, 22]: 8.0 ± 2.0 %
DNA content (%) Sub-G0/G1 [2, 22]: 27.3 ± 7.0 %
ethidium bromide fluorescence (displacement from ctDNA) [3]: did not reduce the ethidium bromide fluorescence
apoptotic cells (annexin V-FITC/PI) [4]: increasing in apoptotic cells with more pronounced effect after 48 h
more potent than PIP-OH ([5]; B16-F10, ratio of IC50): 56.9 fold
more potent than piplartine ([5]; B16-F10, ratio of IC50): 9.6 fold
IC50 ([5]; read-out: IC50 in µM, B16-F10, alamar blue, 72 h): 1.1 µM
more potent than piplartine ([6]; HepG2, ratio of IC50): 1.4 fold
IC50 ([6]; read-out: IC50 in µM, HepG2, alamar blue, 72 h): 4.4 µM
more potent than PIP-OH ([7]; HSC-3, ratio of IC50): 1.7 fold
more potent than piplartine ([7]; HSC-3, ratio of IC50): 14.1 fold
IC50 ([7]; read-out: IC50 in µM, HSC-3, alamar blue, 72 h): 1 µM
cell morphology ([8]; HL-60, May-Grunwald-Giemsa): reduction in the cell volume, chromatin condensation and fragmentation of the nuclei
forward light scatter (FSC) ([8]; HL-60, flow cytometry): decrease in FSC
side scatter (SCC) ([8]; HL-60, flow cytometry): transient increase in SCC
ROS levels [9]: caused increasing in the ROS levels
mitochondrial transmembrane potential [10]: induced loss of the mitochondrial transmembrane potential
more potent than PIP-OH ([11]; MCF-7, ratio of IC50): 3.6 fold
more potent than piplartine ([11]; MCF-7, ratio of IC50): 1.5 fold
IC50 ([11]; read-out: IC50 in µM, MCF-7, alamar blue, 72 h): 6.8 µM
more potent than PIP-OH ([12]; K-562, ratio of IC50): 21.1 fold
more potent than piplartine ([12]; K-562, ratio of IC50): 16.9 fold
IC50 ([12]; read-out: IC50 in µM, K-562, alamar blue, 72 h): 1.1 µM
IC50 [13]: 10.3 µM
more potent than PIP-OH ([14]; HL-60, ratio of IC50): 4.5 fold
more potent than piplartine ([14]; HL-60, ratio of IC50): 7.4 fold
IC50 ([14]; read-out: IC50 in µM, HL-60, alamar blue, 72 h): 1.9 µM
stability in solution (31P{1H} NMR) ([15]; after 1 h of incubation): significant dissociation of PIP-OH ligand from the metal complex
stability in solution (31P{1H} NMR) ([15]; after 48 h): most the PIP-OH was dissociated from the metal complex
more potent than PIP-OH ([16]; SCC-9, ratio of IC50): 3.8 fold
more potent than piplartine ([16]; SCC-9, ratio of IC50): 2.7 fold
IC50 ([16]; read-out: IC50 in µM, SCC-9, alamar blue, 72 h): 6.2 µM
